Measurements taken from ChEMBL document CHEMBL1121740, “2-l-Rhamnopyranosyl[1,2,4]triazolo[1,5-a]pyridine. 4' and 3' Oxidation products. Synthesis and structure-activity relationships” (J Med Chem, 1981).
In brackets after ≈: the same amount, converted by molar mass.

Assays:
[1] = Cytotoxic dose that inhibit multiplication of normal fibroblast cells (C3H cells); format: cell-based; conditions: mouse, read-out: CD50 (the source's name)
Method in brief: (§1)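 Growth assay on C3H mouse fibroblasts. 10⁴ cells are seeded per well, and different doses of product are added 24 h later. Cellular growth and morphology are examined on day +5.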

[2] = Cytotoxicity at 10 ug/mL against normal mouse fibroblasts (C3H cells) cells; format: cell-based
Method in brief: (§2)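 Colony-forming (plating efficiency) assay. 200 C3H or S+L- 3T3 FL cells per well, grown in McCoy's 5a with 10% heat-inactivated FCS. Various product concentrations are added 24 h after seeding. Colonies are stained with May Grunwald Giemsa and counted on day +9. Percent colony formation is taken relative to untreated control cells, set as 100% plating efficiency.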

[3] = Cytotoxicity at 20 ug/mL against normal mouse fibroblasts (C3H cells) cells; format: cell-based; method in brief: as §2
[4] = Cytotoxicity at 5 ug/mL against normal mouse fibroblasts (C3H cells) cells; format: cell-based; method in brief: as §2
[5] = Percent inhibition at 10 ug/mL for focus formation on day +10, using MSV assay on C3H cells without the addition of helper virus; format: functional; conditions: Mus musculus
Method in brief: (§3)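 MSV focus assay on C3H cells. 8 × 10⁴ cells are seeded per 60-mm dish and pretreated 24 h later with 20 µg/mL DEAE-dextran. Cells are infected with diluted MSV alone or MSV plus MuLV helper, with adsorption for 30 min at 37 °C. Filtered aqueous compound, diluted in medium, is added right after infection. Foci are counted on days 5 and 10. MSV titer was 7×10⁶.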

[6] = Percent inhibition at 10 ug/mL for focus formation on day +5, using MSV assay on C3H cells with optimal amount of helper virus; format: functional; conditions: Mus musculus; method in brief: as §3
[7] = Percent inhibition at 10 ug/mL for focus formation on day +5, using MSV assay on C3H cells without the addition of helper virus; format: functional; conditions: Mus musculus; method in brief: as §3
[8] = Percent inhibition at 20 ug/mL for focus formation on day +10, using MSV assay on C3H cells without the addition of helper virus; format: functional; conditions: Mus musculus; method in brief: as §3
[9] = Percent inhibition at 20 ug/mL for focus formation on day +5, using MSV assay on C3H cells with optimal amount of helper virus; format: functional; conditions: Mus musculus; method in brief: as §3
[10] = Cytotoxic dose that inhibit multiplication of normal fibroblasts; conditions: mouse, read-out: CD50 (the source's name); method in brief: as §1
[11] = Percent inhibition at 5 ug/mL for focus formation on day +10, using MSV assay on C3H cells without the addition of helper virus; format: functional; conditions: Mus musculus; method in brief: as §3
[12] = Percent inhibition at 5 ug/mL for focus formation on day +5, using MSV assay on C3H cells with optimal amount of helper virus; format: functional; conditions: Mus musculus; method in brief: as §3
[13] = Percent inhibition at 5 ug/mL for focus formation on day +5, using MSV assay on C3H cells without the addition of helper virus; format: functional; conditions: Mus musculus; method in brief: as §3
[14] = Percent inhibition at 20 ug/mL for focus formation on day +5, using MSV assay on C3H cells without the addition of helper virus; format: functional; conditions: Mus musculus; method in brief: as §3
[15] = Percent inhibition at 3 ug/mL for focus formation on day +10, using MSV assay on C3H cells without the addition of helper virus; format: functional; conditions: Mus musculus; method in brief: as §3
[16] = Percent inhibition at 3 ug/mL for focus formation on day +5, using MSV assay on C3H cells with optimal amount of helper virus; format: functional; conditions: Mus musculus; method in brief: as §3
[17] = Percent inhibition at 3 ug/mL for focus formation on day +5, using MSV assay on C3H cells without the addition of helper virus; format: functional; conditions: Mus musculus; method in brief: as §3
Murine leukemia virus = assay: Inhibitory dose against MSV titer in the absence of Murine leukemia virus on day +10; format: functional, Mus musculus; conditions: read-out: ID50 (the source's name); method in brief: as §3
[18] = Cytotoxicity at 10 ug/mL against MSV transformed (S+L-cells) cells; format: cell-based; conditions: mouse; method in brief: as §2
[19] = Cytotoxicity at 20 ug/mL against MSV transformed (S+L-cells) cells; format: cell-based; conditions: mouse; method in brief: as §2
[20] = Cytotoxicity at 5 ug/mL against MSV transformed (S+L-cells) cells; format: cell-based; conditions: mouse; method in brief: as §2
[21] = Percent inhibition at 10 ug/mL for focus formation using MLV assay on S+L- cells; format: functional; conditions: Mus musculus
[22] = Percent inhibition at 3 ug/mL for focus formation using MLV assay on S+L- cells; format: functional; conditions: Mus musculus
[23] = Percent inhibition at 5 ug/mL for focus formation using MLV assay on S+L- cells; format: functional; conditions: Mus musculus
[24] = Toxic effect on S+L-cell colony formation; format: toxicity; conditions: mouse, S+L- cells; read-out: TD50 (the source's name)
Method in brief: (§4)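 S+L- (MSV-transformed 3T3 FL) cells grown in McCoy's 5a with 10% heat-inactivated fetal calf serum and antibiotics. Plating efficiency assay: 200 cells seeded per 35-mm well; product added at various concentrations 24 h after seeding. Colonies stained with May Grunwald Giemsa and counted on day +9. Colony formation expressed relative to untreated controls taken as 100% plating efficiency.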

[25] = Cytotoxicity at 100 ug/mL against normal mouse fibroblasts (C3H cells) cells; format: cell-based; method in brief: as §2
[26] = Cytotoxicity at 250 ug/mL against normal mouse fibroblasts (C3H cells) cells; format: cell-based; method in brief: as §2
[27] = Cytotoxicity at 50 ug/mL against normal mouse fibroblasts (C3H cells) cells; format: cell-based; method in brief: as §2
[28] = Percent inhibition at 100 ug/mL for focus formation on day +10, using MSV assay on C3H cells without the addition of helper virus; format: functional; conditions: Mus musculus; method in brief: as §3
[29] = Percent inhibition at 100 ug/mL for focus formation on day +5, using MSV assay on C3H cells with optimal amount of helper virus; format: functional; conditions: Mus musculus; method in brief: as §3
[30] = Percent inhibition at 30 ug/mL for focus formation on day +5, using MSV assay on C3H cells without the addition of helper virus; format: functional; conditions: Mus musculus; method in brief: as §3
[31] = Percent inhibition at 30 ug/mL for focus formation on day +10, using MSV assay on C3H cells without the addition of helper virus; format: functional; conditions: Mus musculus; method in brief: as §3
[32] = Percent inhibition at 30 ug/mL for focus formation on day +5, using MSV assay on C3H cells with optimal amount of helper virus; format: functional; conditions: Mus musculus; method in brief: as §3
[33] = Percent inhibition at 50 ug/mL for focus formation on day +10, using MSV assay on C3H cells without the addition of helper virus; format: functional; conditions: Mus musculus; method in brief: as §3
[34] = Percent inhibition at 50 ug/mL for focus formation on day +5, using MSV assay on C3H cells with optimal amount of helper virus; format: functional; conditions: Mus musculus; method in brief: as §3
[35] = Percent inhibition at 50 ug/mL for focus formation on day +5, using MSV assay on C3H cells without the addition of helper virus; format: functional; conditions: Mus musculus; method in brief: as §3
[36] = Toxic effect on C3H cell colony formation; format: toxicity, cell-based; conditions: mouse, C3H cells; read-out: TD50 (the source's name); method in brief: as §2
[37] = Cytotoxicity at 250 ug/mL against MSV transformed (S+L-cells) cells; format: cell-based; conditions: mouse; method in brief: as §2
[38] = Cytotoxicity at 50 ug/mL against MSV transformed (S+L-cells) cells; format: cell-based; conditions: mouse; method in brief: as §2
[39] = Inhibitory action of Murine leukemia virus titer on S+L-cell in presence of the compound; format: functional; conditions: Mus musculus; read-out: ID50 (the source's name)
[40] = Percent inhibition at 100 ug/mL for focus formation using MLV assay on S+L- cells; format: functional; conditions: Mus musculus
[41] = Percent inhibition at 30 ug/mL for focus formation using MLV assay on S+L- cells; format: functional; conditions: Mus musculus
[42] = Percent inhibition at 50 ug/mL for focus formation using MLV assay on S+L- cells; format: functional; conditions: Mus musculus
[43] = Toxic effect on S+L- cell colony formation; format: toxicity; conditions: mouse, S+L- cells; read-out: TD50 (the source's name); method in brief: as §4
[44] = Percent inhibition at 100 ug/mL for focus formation on day +5, using MSV assay on C3H cells without the addition of helper virus; format: functional; conditions: Mus musculus; method in brief: as §3
[45] = Cytotoxicity at 100 ug/mL against MSV transformed (S+L-cells) cells; format: cell-based; conditions: mouse; method in brief: as §2
[46] = Percent inhibition at 2.5 ug/mL for focus formation on day +5, using MSV assay on C3H cells with optimal amount of helper virus; format: functional; conditions: Mus musculus; method in brief: as §3
[47] = Percent inhibition at 200 ug/mL for focus formation on day +10, using MSV assay on C3H cells without the addition of helper virus; format: functional; conditions: Mus musculus; method in brief: as §3
[48] = Percent inhibition at 200 ug/mL for focus formation on day +5, using MSV assay on C3H cells with optimal amount of helper virus; format: functional; conditions: Mus musculus; method in brief: as §3
[49] = Percent inhibition at 200 ug/mL for focus formation on day +5, using MSV assay on C3H cells without the addition of helper virus; format: functional; conditions: Mus musculus; method in brief: as §3
[50] = Percent inhibition at 200 ug/mL for focus formation using MLV assay on S+L- cells; format: functional; conditions: Mus musculus

C[C@@H]1O[C@@H](c2nc3c([N+](=O)[O-])cccn3n2)[C@H](O)[C@H](O)[C@@H]1O
CC50 [1]: 400 µg/mL (≈ 1290 µM)

C[C@@H]1O[C@@H](c2nc3c([N+](=O)[O-])cccn3n2)[C@H](O)[C@H](O)[C@H]1O
CC50 [1]: 500 µg/mL (≈ 1610 µM)

CC1OC(c2nc3c([N+](=O)[O-])cccn3n2)=CC(O)C1O (stereo unspecified)
Colony formation [2]: 27%
Colony formation [3]: 2%
Colony formation [4]: 71.5%
inhibition at 10 µg/mL [5]: 58%
inhibition at 10 µg/mL [6]: 50%
inhibition at 10 µg/mL [7]: 64%
inhibition at 20 µg/mL [8]: 70%
inhibition at 20 µg/mL [9]: 76%
CC50 [10]: 62.5 µg/mL (≈ 214 µM)
inhibition at 5 µg/mL [11]: 30%
inhibition at 5 µg/mL [12]: 26%
inhibition at 5 µg/mL [13]: 44%
inhibition at 20 µg/mL [14]: 91%
inhibition at 3 µg/mL [15]: 0%
inhibition at 3 µg/mL [16]: 39%
inhibition at 3 µg/mL [17]: 15%
IC50 (Murine leukemia virus): 9 µg/mL (≈ 30.8 µM)
Colony formation [18]: 18%
Colony formation [19]: 0%
Colony formation [20]: 49%
inhibition at 10 µg/mL [21]: 82.5%
inhibition at 3 µg/mL [22]: 30%
inhibition at 5 µg/mL [23]: 50%
CC50 [24]: 5 µg/mL (≈ 17.1 µM)

CC1OC(c2nc3c([N+](=O)[O-])cccn3n2)C(O)C(O)C1=O (stereo unspecified)
Colony formation [25]: 76%
Colony formation [26]: 21%
Colony formation [27]: 109%
inhibition at 100 µg/mL [28]: 42%
inhibition at 100 µg/mL [29]: 78%
inhibition at 30 µg/mL [30]: 35%
inhibition at 30 µg/mL [31]: 0%
inhibition at 30 µg/mL [32]: 31%
inhibition at 50 µg/mL [33]: 14%
inhibition at 50 µg/mL [34]: 46%
inhibition at 50 µg/mL [35]: 54%
CC50 [36]: 150 µg/mL (≈ 487 µM)
IC50 (Murine leukemia virus): 145 µg/mL (≈ 470 µM)
Colony formation [37]: 0%
Colony formation [38]: 81%
IC50 [39]: 43 µg/mL
inhibition at 100 µg/mL [40]: 80%
inhibition at 30 µg/mL [41]: 35%
inhibition at 50 µg/mL [42]: 55%
CC50 [43]: 73 µg/mL (≈ 237 µM)
inhibition at 100 µg/mL [44]: 67%
Colony formation [45]: 25%

O=[N+]([O-])c1cccn2nc([C@@H]3O[C@H](CO)[C@@H](O)[C@H]3O)nc12
inhibition at 2.5 µg/mL [46]: 47%
inhibition at 5 µg/mL [12]: 62%
Colony formation [18]: 46%
Colony formation [20]: 79.6%

CC1OC(c2nc3c(N)cccn3n2)C(O)C(O)C1O (stereo unspecified)
Colony formation [25]: 115%
Colony formation [26]: 108%
inhibition at 200 µg/mL [47]: 0%
inhibition at 200 µg/mL [48]: 11%
inhibition at 200 µg/mL [49]: 0%
Colony formation [37]: 94%
IC50 [39]: 200 µg/mL
inhibition at 200 µg/mL [50]: 50%
Colony formation [45]: 83%
